Source: ChEMBL document CHEMBL2406988, “Inhibition of the human proteasome by imidazoline scaffolds” (J Med Chem, 2013)
Values after ≈ are worked out from the molar mass of the structure shown. Active and inactive are the calls of the source. No cut-off for these calls is given here.

Legend:
[1] = Inhibition of chymotryptic-like activity of human 20S proteasome using Suc-LLVY-AMC as substrate measured every min over 30 mins by fluorescence assay
THP-1 [2] = assay: Cytotoxicity against bortezomib-resistant human THP1 cells assessed as cell viability at 10 uM after 72 hrs by MTS assay relative to vehicle-treated control; format: functional; conditions: for viability at 10 µM: THP-1, 72 h, read-out: Activity
In short: (§1)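 THP-1 cells in RPMI-1640 with 10% FBS, penicillin/streptomycin, 1 mM sodium pyruvate and 0.2 mM L-glutamine at 37°C, 5% CO2. […] Compound in DMSO, final 10 μM, 0.5% DMSO, 72 h. MTS (CellTiter 96 AQueous One) read at 490 nm, background-subtracted, as % of vehicle.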

THP-1 [3] = assay: Cytotoxicity against wild type human THP1 cells assessed as cell viability at 10 uM after 72 hrs by MTS assay relative to vehicle-treated control; format: functional; conditions: THP-1, 72 h, read-out: Activity; in short: as §1
Homo sapiens [4] = species on record: Homo sapiens; assay: Non-competitive inhibition of chymotryptic-like activity of human 20S proteasome using Suc-LLVY-AMC as substrate at 1.25 to 5 uM
In short: (§2)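 Kinetics: purified human 20S proteasome with vehicle or inhibitor at 1.25, 2.5 or 5 μM across varying Suc-LLVY-AMC concentrations. Velocity is followed by AMC fluorescence as in the activity assay. Vmax and Km come from Michaelis-Menten fits with a Lineweaver-Burk plot.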

[5] = Inhibition of NFkappaB-mediated gene transcription in human HeLa cells after 1 hr by Dual-Glo luciferase reporter assay; format: cell-based
[6] = Solubility of the compound in dextrose-water solution at pH 6.5 after 5 mins; format: physicochemical; conditions: buffer, pH 6.5, 5 min
In short: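 1 mL of 5% dextrose in water is brought to pH 6.5 with 3 μl 2 N HCl. Solid is added in 0.5 mg portions, then 0.1 mg near saturation. Each addition is vortexed 40 s and sonicated 30 s at 37.5°C, then held 5 min at 37.5°C and judged visually.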

[7] = Inhibition of 20S proteasome (unknown origin); design: species or system Homo sapiens
THP-1 [8] = assay: Cytotoxicity against wild type human THP1 cells assessed as cell viability at 0.5 uM after 72 hrs by MTS assay relative to vehicle-treated control; conditions: THP-1, 72 h, read-out: Activity
THP-1 [9] = assay: cells; conditions: Homo sapiens, THP-1, 72 h, read-out: Activity
Homo sapiens [10] = species on record: Homo sapiens; assay: Non-competitive inhibition of chymotryptic-like activity of human 20S proteasome using Suc-LLVY-AMC as substrate; in short: as §2

| Compound | IC50 [1] | other results |
| --- | --- | --- |
| CCOC(=O)[C@]1(c2ccccc2)N=C(c2ccc(OC)cc2)N(Cc2ccccc2)[C@@H]1c1ccc(NS(=O)(=O)c2ccccc2)cc1 (racemic) | 0.58 µM |  |
| CCOC(=O)[C@]1(c2ccccc2)N=C(c2ccc(OC)cc2)N(Cc2ccccc2)[C@@H]1c1ccc(NCc2ccc(O)cc2)cc1 (racemic) | 0.54 µM | viability at 10 µM (THP-1 [2]): 36%; viability at 10 µM (THP-1 [3]): 23% |
| CCOC(=O)[C@]1(c2ccccc2)N=C(c2ccc(OC)cc2)N(Cc2ccccc2)[C@@H]1c1ccc(NCc2ccccc2)cc1 (racemic) |  | viability at 10 µM (THP-1 [2]): 19%; viability at 10 µM (THP-1 [3]): 4%; inhibition (Homo sapiens [4]): Active |
| CCOC(=O)[C@]1(c2ccccc2)N=C(c2ccc(OC)cc2)N(Cc2ccccc2)[C@@H]1c1ccc(C(N)=O)cc1 (racemic) | > 10 µM |  |
| CCOC(=O)[C@]1(c2ccccc2)N=C(c2ccc(OC)cc2)N(Cc2ccccc2)[C@@H]1c1ccc(NC(=O)c2ccccc2)cc1 (racemic) | 1.44 µM |  |
| CCOC(=O)[C@]1(c2ccccc2)N=C(c2ccccc2)N(Cc2ccccc2)[C@@H]1c1ccc(NS(=O)(=O)c2ccccc2)cc1 (racemic) | 1.08 µM |  |
| CCOC(=O)[C@]1(c2ccccc2)N=C(c2ccc(OC)cc2)N(Cc2ccccc2)[C@@H]1c1ccccc1 (racemic) | 1.27 µM |  |
| CCOC(=O)[C@]1(c2ccccc2)N=C(c2ccc(OC)cc2)N(Cc2ccccc2)[C@@H]1c1ccc(NCc2cc(OC)c(OC)c(OC)c2)cc1 (racemic) | 0.37 µM | viability at 10 µM (THP-1 [2]): 34%; viability at 10 µM (THP-1 [3]): 24% |
| CC(C)C[C@H](NC(=O)[C@H](Cc1ccccc1)NC(=O)c1cnccn1)B(O)O [BORTEZOMIB] |  | IC50 [7]: 0.005 µM; viability at 0.5 µM (THP-1 [8]): < 5%; viability at 0.5 µM (THP-1 [9]): 68% |
| CCOC(=O)[C@]1(c2ccccc2)N=C(c2ccc(OC)cc2)N(Cc2ccccc2)[C@@H]1c1ccc(N)cc1 (racemic) | 1.97 µM | viability at 10 µM (THP-1 [2]): 98%; viability at 10 µM (THP-1 [3]): 44% |
| CCOC(=O)[C@]1(c2ccccc2)N=C(c2ccccc2)N(C(=O)c2ccccc2)[C@@H]1c1ccccc1 | > 10 µM |  |
| CCOC(=O)[C@]1(c2ccccc2)N=C(c2ccc(OC)cc2)N(Cc2ccccc2)[C@@H]1c1ccc(NCC2CCCCC2)cc1 (racemic) | 0.13 µM | viability at 10 µM (THP-1 [2]): 5%; viability at 10 µM (THP-1 [3]): 4% |
| CCOC(=O)[C@]1(c2ccccc2)N=C(c2ccccc2)N(Cc2ccc(OC)cc2)[C@@H]1c1ccccc1 | 2.73 µM |  |
| CCOC(=O)[C@]1(c2ccccc2)N=C(c2ccccc2)N(S(=O)(=O)c2ccc(C)cc2)[C@@H]1c1ccccc1 | > 10 µM |  |
| CCOC(=O)[C@]1(c2ccccc2)N=C(c2ccc(OC)cc2)N(Cc2ccccc2)[C@@H]1c1ccc(NC(C)=O)cc1 (racemic) | 2.17 µM |  |
| CCOC(=O)[C@]1(c2ccccc2)N=C(c2ccc(OC)cc2)N(Cc2ccccc2)[C@@H]1c1ccc(NS(=O)(=O)C2CC2)cc1 (racemic) | 0.91 µM |  |
| CCOC(=O)[C@]1(c2ccccc2)N=C(c2ccc(OC)cc2)N(Cc2ccccc2)[C@@H]1c1ccc(NC(=N)N)cc1 (racemic) | 0.63 µM |  |
| CCOC(=O)[C@]1(c2ccccc2)N=C(c2ccc(OC)cc2)N(Cc2ccccc2)[C@@H]1c1ccc(NS(=O)(=O)c2ccc(OC)cc2OC)cc1 (racemic) | 0.53 µM |  |
| CCOC(=O)[C@]1(c2ccccc2)N=C(c2ccc(OC)cc2)N(Cc2ccccc2)[C@@H]1c1ccc(C#N)cc1 (racemic) | > 10 µM |  |
| CCOC(=O)[C@]1(c2ccccc2)N=C(c2ccccc2)N(Cc2ccccc2)[C@@H]1c1ccc(NCc2ccccc2)cc1 (racemic) | 0.47 µM |  |
| CCOC(=O)[C@]1(c2ccccc2)N=C(c2ccccc2)N(Cc2ccco2)[C@@H]1c1ccccc1 | 7.04 µM |  |
| CCOC(=O)[C@]1(c2ccccc2)N=C(c2ccc(OC)cc2)N(Cc2ccccc2)[C@@H]1c1ccc(NS(=O)(=O)Cc2ccccc2)cc1 | 1.08 µM |  |
| CCOC(=O)[C@]1(c2ccccc2)N=C(c2ccc(OC)cc2)N(Cc2ccccc2)[C@@H]1c1ccc(NS(=O)(=O)N(C)C)cc1 (racemic) | 1.22 µM |  |
| O=C(OCc1ccccc1)[C@]1(c2ccccc2)N=C(c2ccccc2)N(Cc2ccccc2)[C@@H]1c1ccccc1 | 2.4 µM | IC50 [5]: 3.5 µM |

More lines, main results first:

| IC50 [1] | Compound | other results |
| --- | --- | --- |
| 3.52 µM | CCOC(=O)[C@]1(c2ccccc2)N=C(c2ccccc2)N(Cc2ccccc2)[C@@H]1c1ccc(N)cc1 |  |
| 6.71 µM | CCOC(=O)[C@]1(c2ccccc2)N=C(c2ccccc2)N(Cc2ccccc2)[C@@H]1c1ccc([N+](=O)[O-])cc1 |  |
| 5.4 µM | COC(=O)[C@]1(c2ccccc2)N=C(c2ccccc2)N(Cc2ccccc2)[C@@H]1c1ccccc1 | IC50 [5]: 7.5 µM |
| 1.9 µM | CCOC(=O)[C@]1(c2ccccc2)N=C(c2ccccc2)N(Cc2ccc(Br)cc2)[C@@H]1c1ccccc1 | solubility [6]: < 500 µg/mL |
| 1.4 µM | c1ccc(CN2C(c3ccccc3)=N[C@H](c3ccccc3)[C@H]2c2ccccc2)cc1 | IC50 [5]: 4.6 µM |
| > 10 µM | c1ccc(CN2CCN=C2c2ccccc2)cc1 | IC50 [5]: > 10 µM |
| 3.2 µM | O=C(OCCO)[C@]1(c2ccccc2)N=C(c2ccccc2)N(Cc2ccccc2)[C@@H]1c1ccccc1 (racemic) | IC50 [5]: 10.9 µM |
| 2.77 µM | CCOC(=O)[C@]1(c2ccccc2)N=C(c2ccccc2)N(Cc2ccccc2)[C@@H]1c1ccc(SC)cc1 (racemic) |  |
| > 10 µM | CCOC(=O)[C@]1(c2ccccc2)N=C(c2ccccc2)N(Cc2ccccc2)[C@@H]1c1ccc(S(C)(=O)=O)cc1 (racemic) |  |
| > 10 µM | CCOC(=O)[C@]1(c2ccccc2)N=C(c2ccccc2)N[C@@H]1c1ccccc1 |  |
| > 10 µM | CCOC(=O)[C@]1(c2ccccc2)N=C(c2ccccc2)N(Cc2ccccc2)[C@@H]1c1ccncc1 |  |
| > 10 µM | c1ccc(CN2C(c3ccccc3)=N[C@@H](c3ccccc3)[C@H]2c2ccccc2)cc1 | IC50 [5]: > 10 µM |
| 6.13 µM | CCOC(=O)[C@]1(c2ccccc2)N=C(c2ccccc2)N(Cc2ccccc2)[C@@H]1c1ccco1 |  |
| 3.19 µM | CCOC(=O)[C@]1(c2ccccc2)N=C(c2ccc(Br)cc2)N(Cc2ccccc2)[C@@H]1c1ccccc1 (racemic) |  |
| > 10 µM | c1ccc(Cn2c(-c3ccccc3)nc(-c3ccccc3)c2-c2ccccc2)cc1 | IC50 [5]: > 10 µM |
| > 10 µM | NC(=O)[C@]1(c2ccccc2)N=C(c2ccccc2)N(Cc2ccccc2)[C@@H]1c1ccccc1 | IC50 [5]: > 20 µM |
| > 10 µM | CCOC(=O)[C@]1(c2ccccc2)N=C(c2ccccc2)N(C(C)=O)[C@@H]1c1ccccc1 |  |
| 2.58 µM | CCOC(=O)[C@]1(c2ccccc2)N=C(c2ccccc2)N(Cc2ccccc2)[C@@H]1c1ccccc1 | Activity (THP-1 [2]): Active; inhibition (Homo sapiens [10]): Active; solubility [6]: 1910 µg/mL (≈ 4150 µM); IC50 [5]: 2.5 µM |
| 2.23 µM | CCOC(=O)[C@]1(c2ccccc2)N=C(c2ccccc2)N(Cc2ccccc2)[C@@H]1c1ccc(Cl)cc1 |  |
| 2.02 µM | CCOC(=O)[C@]1(c2ccccc2)N=C(c2ccccc2)N(Cc2ccc(Cl)cc2)[C@@H]1c1ccccc1 | solubility [6]: < 500 µg/mL |
| 3.71 µM | CCOC(=O)[C@]1(c2ccccc2)N=C(c2ccccc2)N(Cc2ccc(F)cc2)[C@@H]1c1ccccc1 |  |
| 4.81 µM | CCOC(=O)[C@]1(c2ccccc2)N=C(c2ccccc2)N(Cc2ccccc2)[C@@H]1c1ccc(C(F)(F)F)cc1 |  |
